How the values were obtained:
Assay type in all cases: functional
[1] = system: Staphylococcus epidermidis; test: Antibacterial activity against Staphylococcus epidermidis
How it was run: (§1)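 Broth microdilution MIC per CLSI guidelines in Mueller-Hinton broth: serial 2-fold dilutions, inoculum 5 × 10⁵ CFU/mL in equal volume, 35 °C for 16-20 h. MIC = lowest concentration with no visible turbidity. Recent clinical isolates (43 total, Gram-positive and Gram-negative); values given as MIC ranges, MIC₅₀ and MIC₉₀ per species.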

Streptococcus pneumoniae = test: Antibacterial activity against Streptococcus pneumoniae; how it was run: as §1
Staphylococcus aureus [2] = test: Antibacterial activity against methicillin-resistant Staphylococcus aureus
How it was run: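 Clinical isolates (3 MRSA in a 43-strain panel). Broth microdilution per CLSI, serial 2-fold dilutions in Mueller-Hinton broth, inoculum 5 × 10⁵ CFU/mL, 35 °C for 16-20 h. MIC = lowest concentration with no visible turbidity; reported as MIC range, MIC₅₀ and MIC₉₀ across isolates.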

Streptococcus pyogenes = test: Antibacterial activity against Streptococcus pyogenes; how it was run: as §1
Haemophilus influenzae = test: Antibacterial activity against Haemophilus influenzae; how it was run: as §1
Enterococcus = test: Antibacterial activity against Enterococcus spp; how it was run: as §1
Staphylococcus aureus [3] = test: Antibacterial activity against methicillin-susceptible Staphylococcus aureus; how it was run: as §1

CCOC(=O)/C=C1\NC(=O)[C@@H]1[C@@H](C)OC(=O)c1cc(O)c(O)c(O)c1
16 µg/mL: MIC50 [1]
> 128 µg/mL: MIC90 (Streptococcus pneumoniae) | MIC50 (Streptococcus pyogenes) | MIC90 (Streptococcus pyogenes) | MIC50 (Enterococcus) | MIC90 (Enterococcus)
64 µg/mL: MIC90 [1]
128 µg/mL: MIC50 (Streptococcus pneumoniae) | MIC50 (Staphylococcus aureus [2]) | MIC90 (Staphylococcus aureus [2]) | MIC50 (Haemophilus influenzae) | MIC90 (Haemophilus influenzae) | MIC50 (Staphylococcus aureus [3]) | MIC90 (Staphylococcus aureus [3])

C[C@@H](O)[C@H]1C(=O)N/C1=C\C(=O)O
128 µg/mL: MIC50 (Streptococcus pneumoniae) | MIC90 (Streptococcus pneumoniae) | MIC50 (Streptococcus pyogenes) | MIC90 (Streptococcus pyogenes)
> 128 µg/mL: MIC50 [1] | MIC90 [1] | MIC50 (Haemophilus influenzae) | MIC90 (Haemophilus influenzae) | MIC50 (Enterococcus) | MIC90 (Enterococcus) | MIC50 (Staphylococcus aureus [3]) | MIC90 (Staphylococcus aureus [3])

CCOC(=O)/C=C1\NC(=O)[C@@H]1Cl
32 µg/mL: MIC90 [1] | MIC50 (Haemophilus influenzae) | MIC90 (Haemophilus influenzae) | MIC50 (Staphylococcus aureus [3])
> 128 µg/mL: MIC50 (Enterococcus) | MIC90 (Enterococcus)
128 µg/mL: MIC50 (Streptococcus pneumoniae) | MIC90 (Streptococcus pneumoniae) | MIC50 (Staphylococcus aureus [2]) | MIC90 (Staphylococcus aureus [2]) | MIC50 (Streptococcus pyogenes) | MIC90 (Streptococcus pyogenes)
64 µg/mL: MIC90 (Staphylococcus aureus [3])
16 µg/mL: MIC50 [1]

C[C@@H](O[Si](C)(C)C(C)(C)C)[C@H]1C(=O)N/C1=C/C(=O)OCc1ccccc1
64 µg/mL: MIC50 (Streptococcus pyogenes) | MIC90 (Streptococcus pyogenes) | MIC50 (Enterococcus) | MIC90 (Enterococcus)
> 128 µg/mL: MIC90 [1] | MIC50 (Staphylococcus aureus [2]) | MIC90 (Staphylococcus aureus [3])
128 µg/mL: MIC50 [1] | MIC50 (Haemophilus influenzae) | MIC90 (Haemophilus influenzae) | MIC50 (Staphylococcus aureus [3])
32 µg/mL: MIC50 (Streptococcus pneumoniae) | MIC90 (Streptococcus pneumoniae)

CCOC(=O)/C=C1\NC(=O)[C@@H]1[C@@H](C)OC(=O)c1ccccc1
> 128 µg/mL: MIC50 [1] | MIC90 [1] | MIC50 (Streptococcus pneumoniae) | MIC90 (Streptococcus pneumoniae) | MIC50 (Streptococcus pyogenes) | MIC90 (Streptococcus pyogenes) | MIC50 (Haemophilus influenzae) | MIC90 (Haemophilus influenzae) | MIC50 (Enterococcus) | MIC90 (Enterococcus) | MIC50 (Staphylococcus aureus [3]) | MIC90 (Staphylococcus aureus [3])

CCOC(=O)/C=C1/NC(=O)[C@@H]1[C@@H](C)O[Si](C)(C)C(C)(C)C
> 128 µg/mL: MIC50 (Enterococcus) | MIC90 (Enterococcus) | MIC50 (Staphylococcus aureus [3]) | MIC90 (Staphylococcus aureus [3])
128 µg/mL: MIC50 [1] | MIC90 [1] | MIC50 (Streptococcus pneumoniae) | MIC90 (Streptococcus pneumoniae) | MIC50 (Staphylococcus aureus [2]) | MIC50 (Streptococcus pyogenes) | MIC90 (Streptococcus pyogenes) | MIC50 (Haemophilus influenzae) | MIC90 (Haemophilus influenzae)

C[C@@H](O[Si](C)(C)C(C)(C)C)[C@H]1C(=O)N/C1=C\C(=O)O
> 128 µg/mL: MIC50 [1] | MIC90 [1] | MIC90 (Streptococcus pyogenes) | MIC50 (Haemophilus influenzae) | MIC90 (Haemophilus influenzae) | MIC50 (Staphylococcus aureus [3]) | MIC90 (Staphylococcus aureus [3])
128 µg/mL: MIC50 (Streptococcus pneumoniae) | MIC90 (Streptococcus pneumoniae) | MIC50 (Streptococcus pyogenes) | MIC50 (Enterococcus) | MIC90 (Enterococcus)

C[C@@H](O[Si](C)(C)C(C)(C)C)[C@H]1C(=O)N/C1=C\C(=O)Oc1cc(O)cc(O)c1
32 µg/mL: MIC50 [1] | MIC50 (Staphylococcus aureus [2]) | MIC50 (Staphylococcus aureus [3]) | MIC90 (Staphylococcus aureus [3])
16 µg/mL: MIC50 (Streptococcus pneumoniae) | MIC90 (Streptococcus pneumoniae) | MIC50 (Streptococcus pyogenes) | MIC90 (Streptococcus pyogenes)
64 µg/mL: MIC90 [1] | MIC90 (Staphylococcus aureus [2]) | MIC50 (Enterococcus) | MIC90 (Enterococcus)

O=C(O)/C=C1\NC(=O)[C@@H]1Cl
16 µg/mL: MIC50 (Streptococcus pyogenes)
128 µg/mL: MIC50 (Streptococcus pneumoniae) | MIC90 (Streptococcus pneumoniae) | MIC50 (Staphylococcus aureus [2]) | MIC90 (Staphylococcus aureus [2]) | MIC90 (Streptococcus pyogenes) | MIC50 (Enterococcus)
32 µg/mL: MIC50 (Staphylococcus aureus [3])
64 µg/mL: MIC50 [1] | MIC90 [1] | MIC50 (Haemophilus influenzae) | MIC90 (Haemophilus influenzae) | MIC90 (Staphylococcus aureus [3])
> 128 µg/mL: MIC90 (Enterococcus)

CCOC(=O)/C=C1\NC(=O)[C@@H]1[C@@H](C)O[Si](C)(C)C(C)(C)C
128 µg/mL: MIC50 (Streptococcus pneumoniae) | MIC90 (Streptococcus pneumoniae) | MIC50 (Streptococcus pyogenes) | MIC90 (Streptococcus pyogenes) | MIC50 (Haemophilus influenzae) | MIC90 (Haemophilus influenzae)
> 128 µg/mL: MIC50 [1] | MIC90 [1] | MIC50 (Enterococcus) | MIC90 (Enterococcus) | MIC50 (Staphylococcus aureus [3]) | MIC90 (Staphylococcus aureus [3])

CCOC(=O)/C=C1\NC(=O)[C@@H]1[C@@H](C)OC(=O)c1cc(OCc2ccccc2)c(OCc2ccccc2)c(OCc2ccccc2)c1
> 128 µg/mL: MIC50 [1] | MIC90 [1] | MIC50 (Streptococcus pneumoniae) | MIC90 (Streptococcus pneumoniae) | MIC50 (Streptococcus pyogenes) | MIC90 (Streptococcus pyogenes) | MIC50 (Haemophilus influenzae) | MIC90 (Haemophilus influenzae) | MIC50 (Enterococcus) | MIC90 (Enterococcus) | MIC50 (Staphylococcus aureus [3]) | MIC90 (Staphylococcus aureus [3])

CC1(C)S[C@@H]2[C@H](NC(=O)[C@H](N)c3ccc(O)cc3)C(=O)N2[C@H]1C(=O)O [AMOXICILLIN]
2 µg/mL: MIC50 (Enterococcus) | MIC90 (Enterococcus)
1 µg/mL: MIC50 [1] | MIC50 (Haemophilus influenzae) | MIC50 (Staphylococcus aureus [3])
128 µg/mL: MIC90 (Staphylococcus aureus [2])
< 0.06 µg/mL: MIC50 (Streptococcus pyogenes) | MIC90 (Streptococcus pyogenes)
0.12 µg/mL: MIC50 (Streptococcus pneumoniae)
8 µg/mL: MIC90 (Streptococcus pneumoniae) | MIC90 (Staphylococcus aureus [3])
4 µg/mL: MIC90 [1]
64 µg/mL: MIC50 (Staphylococcus aureus [2]) | MIC90 (Haemophilus influenzae)

Source: ChEMBL document CHEMBL1147665, “Design, synthesis, and biological evaluation of 4-alkyliden-beta lactams: new products with promising antibiotic activity against resistant bacteria” (J Med Chem, 2006)
